Assay [1] deals with Mus musculus. Nature of the assay: Licking latency was measured before treatment (at dose=20 mg/kg) by using mouse hot plate test. The format is functional. An outline of the steps: (§1)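 Male Swiss-Webster mice (22-28 g), 23 ± 1 °C, 12-h light/dark cycle, food and water ad libitum. Hot plate at 52.5 ± 0.1 °C with licking latency as read-out and 45 s cutoff. Mice with pre-drug latency below 12 or over 18 s were rejected. Compounds given sc, 5-12 mice per test. Significance was assessed by Dunnett's two-tailed test, P < 0.05.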
Background: In hot-plate and tail-flick tests a longer latency is read as antinociception.

In assay [2] the test system is Mus musculus. Nature of the assay: Licking latency was measured after 45 min treatment (at dose=20 mg/kg) by using mouse hot plate test. The format is functional. An outline of the steps:
as §1

Assay [3] relates to Mus musculus. Nature of the assay: MNTD:Maximal nontoxic dose of the compound, done on mouse; sc. The class given is functional. An outline of the steps:
(§2)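 Male Swiss-Webster mice dosed sc. The value is the highest dose causing no visible behavioural change (tremors, convulsions, hypomotility etc.), so that treated mice could not be told apart from untreated ones. Behaviour was scored by the Irwin method in groups of at least 10 animals.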

In assay [4] the test system is Mus musculus. Nature of the assay: Licking latency was measured after 15 min treatment (at dose=20 mg/kg) by using mouse hot plate test. The format is functional. The method in brief: as §1
The subject of assay [5] is Mus musculus. Kind of assay: Licking latency was measured after 45 min treatment (at dose=40 mg/kg) by using mouse hot plate test. The format is functional. An outline of the steps:
as §1

For assay [6], the system named is Mus musculus. Kind of assay: Licking latency was measured after 15 min treatment (at dose=40 mg/kg) by using mouse hot plate test. The class given is functional. The method in brief: as §1
The test system of assay [7] is Mus musculus. Kind of assay: MAD: minimal dose able to induce a statistically significant increase of the pain threshold, done on mouse; sc; IA= inactive. The class given is functional, organism-based. An outline of the steps:
(§3)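 Mouse hot plate test (52.5 ± 0.1 °C, 45 s cutoff) after sc dosing, in male Swiss-Webster mice. The value is the lowest dose giving a statistically significant rise in pain threshold. Dunnett's two-tailed test compared treated mice at maximum reaction time with pretest time, P < 0.05.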

Assay [8] concerns Mus musculus. Nature of the assay: Licking latency was measured before treatment (at dose=40 mg/kg) by using mouse hot plate test. The format is functional. The method in brief:
(§4)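 Male Swiss-Webster mice (22-28 g), 23 ± 1 °C, 12-h light/dark cycle. Hot plate at 52.5 ± 0.1 °C. Mice with pre-drug licking latency below 12 s or over 18 s were rejected. Cutoff 45 s. Compound given sc; latency read before dosing and at 15, 30 and 45 min. 5-12 mice per test.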

In assay [9] the test system is Mus musculus. Nature of the assay: Licking latency was measured after 30 min treatment (at dose=40 mg/kg) by using mouse hot plate test. The class given is functional. An outline of the steps:
as §1

In assay [10] the test system is Mus musculus. Nature of the assay: Licking latency was measured after 30 min treatment (at dose=20 mg/kg) by using mouse hot plate test. The format is functional. An outline of the steps:
as §1

In assay [11] the test system is Mus musculus. Kind of assay: MAD: minimal dose able to induce a statistically significant increase of the pain threshold, done on mouse; sc. The format is functional. An outline of the steps: as §3
For assay [12], the species on record is Mus musculus. Nature of the assay: Analgesic efficacy is expressed as percentage of that morphine, done on mouse. The class given is functional.
The species named for assay [13] is Mus musculus. Nature of the assay: Analgesic efficacy is expressed as percentage of that epibatidine, done on mouse. The class given is functional.
Assay [14] concerns Mus musculus. Kind of assay: Licking latency was measured before treatment (at dose=10 mg/kg) by using mouse hot plate test. The format is functional. The method in brief: as §1
In assay [15] the test system is Mus musculus. Kind of assay: Licking latency was measured after 30 min treatment (at dose=10 mg/kg) by using mouse hot plate test. The class given is functional. An outline of the steps: as §1
The subject of assay [16] is Mus musculus. Nature of the assay: Licking latency was measured after 45 min treatment (at dose=50 mg/kg) by using mouse hot plate test. The class given is functional. The method in brief: as §1
Assay [17] deals with Mus musculus. Nature of the assay: Licking latency was measured after 30 min treatment (at dose=50 mg/kg) by using mouse hot plate test. The class given is functional. An outline of the steps:
as §1

In assay [18] the test system is Mus musculus. Kind of assay: MAD: minimal dose able to induce a statistically significant increase of the pain threshold, done on mouse; sc; IA = inactive. The format is functional, organism-based. An outline of the steps:
as §3

The subject of assay [19] is Mus musculus. Nature of the assay: Licking latency was measured after 15 min treatment (at dose=50 mg/kg) by using mouse hot plate test. The format is functional. An outline of the steps: as §1
The test system of assay [20] is Mus musculus. Nature of the assay: Licking latency was measured before treatment (at dose=50 mg/kg) by using mouse hot plate test. The format is functional. An outline of the steps:
as §4

The test system of assay [21] is Mus musculus. Kind of assay: Licking latency was measured after 15 min treatment (at dose=10 mg/kg) by using mouse hot plate test. The format is functional. The method in brief: as §1
In assay [22] the test system is Mus musculus. Nature of the assay: Licking latency was measured after 45 min treatment (at dose=10 mg/kg) by using mouse hot plate test. The format is functional. An outline of the steps:
as §1

Assay [23] deals with Mus musculus. Nature of the assay: Licking latency was measured after 15 min treatment (at dose=3 mg/kg) by using mouse hot plate test. The class given is functional. The method in brief:
as §1

Assay [24] concerns Mus musculus. Nature of the assay: Licking latency was measured before treatment (at dose=3 mg/kg) by using mouse hot plate test. The format is functional. The method in brief:
as §4

Assay [25] deals with Mus musculus. Nature of the assay: Licking latency was measured after 45 min treatment (at dose=3 mg/kg) by using mouse hot plate test. The class given is functional. An outline of the steps: as §1
Assay [26] relates to Mus musculus. Kind of assay: Licking latency was measured after 30 min treatment (at dose=3 mg/kg) by using mouse hot plate test. The class given is functional. An outline of the steps: as §1
Assay [27] concerns Mus musculus. Nature of the assay: Licking latency was measured after 45 min treatment (at dose=25 mg/kg) by using mouse hot plate test. The class given is functional. The method in brief: as §1
Assay [28] has as its system Mus musculus. Kind of assay: Licking latency was measured after 15 min treatment (at dose=25 mg/kg) by using mouse hot plate test. The class given is functional. An outline of the steps: as §1
The subject of assay [29] is Mus musculus. Kind of assay: Licking latency was measured before treatment (at dose=25 mg/kg) by using mouse hot plate test. The class given is functional. The method in brief: as §1
The test system of assay [30] is Mus musculus. Nature of the assay: Licking latency was measured after 30 min treatment (at dose=25 mg/kg) by using mouse hot plate test (*P<0.01). The format is functional. The method in brief: as §1
For assay [31], the system named is Mus musculus. Nature of the assay: Maximal nontoxic dose of the compound, done on mouse; sc. The format is functional. An outline of the steps:
as §2

The test system of assay [32] is K177 cell line. Kind of assay: Cholinergic interactions was measured with FLIPR device on […] cells and given as EC50. The class given is functional, cell-based. The following applies: Homo sapiens. An outline of the steps: (§5)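 Cells were plated on poly(ethylenimine)-coated plates and used about 72 h later. Loading was Fluo-3 AM for 1 h at 37 °C, followed by washes in Hepes-salts buffer, pH 7.4. FLIPR recorded Ca2+ fluorescence over 5 min after agonist addition. Responses were normalized to 100 µM nicotine (100%) and unloaded cells (0%), and EC50 and intrinsic activity were derived from concentration-response curves.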

In assay [33] the test system is IMR-32. Kind of assay: Cholinergic interactions was measured with FLIPR device on IMR-32 cells of human neuroblastoma clonal line, given as effective dose. The format is functional, cell-based. The method in brief: as §5
The test system of assay [34] is TE-671. Nature of the assay: Cholinergic interactions was measured with FLIPR device on TE671 cells and given as Effective dose. The format is functional, cell-based. Particulars: Homo sapiens. An outline of the steps: as §5
For assay [35], the system named is TE-671. Kind of assay: Cholinergic interactions was measured with FLIPR device on TE671 cells and given as Intrinsic activity. The format is functional, Homo sapiens. An outline of the steps: as §5
In assay [36] the test system is IMR-32. Nature of the assay: Cholinergic interactions was measured with FLIPR device on cells of IMR-32 human neuroblastoma clonal line and given as Intrinsic activity. The format is functional. The method in brief:
as §5

For assay [37], the system named is K177 cell line. Nature of the assay: Cholinergic interactions was measured with FLIPR device on […] cells and given as Intrinsic activity. The format is functional, Homo sapiens. An outline of the steps:
as §5

Assay [38] relates to Mus musculus. Kind of assay: Minimal dose able to induce a statistically significant increase of the pain threshold, done on mouse; sc. The class given is functional. The method in brief: as §3

The source made the active and inactive calls.

With `CCC(=O)N1C2CCC1CN(c1ccc(Cl)nn1)C2`, the Licking latency in the assay with Mus musculus [1] is recorded as 13.8 s; in the assay with Mus musculus [2], 18 s; with Mus musculus [4], 17.1 s; in the assay on Mus musculus [5], 18.4 s; in the assay on Mus musculus [6], 17 s; in the assay on Mus musculus [8] it was 14.5 s. The Licking latency in the assay with Mus musculus [9] turned out to be 16.4 s; in the assay with Mus musculus [10] it was 15.6 s. Also, the MNTD in the assay on Mus musculus [3] is >60 mg/kg. Moreover, the MAD result in the assay with Mus musculus [7] was “inactive”.
In turn, `CN1CC[C@]23c4c5ccc(O)c4O[C@H]2[C@@H](O)C=C[C@H]3[C@H]1C5` [MORPHINE] yielded an MNTD in the assay on Mus musculus [3] of 20 mg/kg. Also, the MAD in the assay on Mus musculus [11] worked out at 2 mg/kg. Moreover, in the assay listed under Mus musculus [12], the “Analgesic efficacy compared to morphine” value is on record as 100%. The “Analgesic efficacy compared to epibatidine” value in the assay listed under Mus musculus [13] is 122%.
As for `CCC(=O)N1CC2CCC(C1)N2c1ccc(Cl)nn1`, the Licking latency in the assay on Mus musculus [14] came to 15.8 s; with Mus musculus [15], 16.7 s; in the assay with Mus musculus [16], 14 s; in the assay with Mus musculus [17] it was 13 s; in the assay on Mus musculus [19], 17 s; in the assay with Mus musculus [20], 14.6 s. Further, the Licking latency in the assay with Mus musculus [21] was 16 s; with Mus musculus [22], 16.1 s. The MNTD in the assay on Mus musculus [3] was >50 mg/kg. In addition, the MAD result in the assay on Mus musculus [18] was “inactive”.
For `Clc1nccc(N2CC3CCC(C2)N3)n1`, the Licking latency in the assay with Mus musculus [14] is given as 15.3 s; with Mus musculus [23], 21.3 s; in the assay with Mus musculus [15], 26 s; in the assay on Mus musculus [24] it was 14.5 s; in the assay with Mus musculus [21], 31.1 s; with Mus musculus [25], 16.2 s. Also, the Licking latency was 24.3 s in the assay on Mus musculus [22] and 17.4 s in the assay with Mus musculus [26]. The molecule also had an MNTD in the assay on Mus musculus [3] of 15 mg/kg. In the assay on Mus musculus [11], this molecule showed an MAD of 3 mg/kg. In the assay filed under Mus musculus [12], the “Analgesic efficacy compared to morphine” value amounted to 82%. The “Analgesic efficacy compared to epibatidine” value in the assay listed under Mus musculus [13] came to 99%.
Take `Clc1cc(N2CC3CCC(C2)N3)ncn1`: the Licking latency worked out at 13.6 s in the assay on Mus musculus [14]; 19.7 s in the assay with Mus musculus [15]; 39.1 s in the assay on Mus musculus [27]; 39.5 s in the assay on Mus musculus [28]; 14.9 s with Mus musculus [29]; 22.2 s with Mus musculus [21]. Besides, the Licking latency with Mus musculus [30] came out at 38.5 s; in the assay with Mus musculus [22], 19.6 s. For the same molecule, the MNTD with Mus musculus [3] was found to be 30 mg/kg. The same molecule registered an MAD in the assay with Mus musculus [11] of 10 mg/kg. In the assay listed under Mus musculus [12], the “Analgesic efficacy compared to morphine” value amounted to 127%. Further, in the assay listed under Mus musculus [13], the “Analgesic efficacy compared to epibatidine” value turned out to be 156%.
Broadly, the EC50 is the concentration needed to bring the measured effect to its halfway point. A higher EC50 goes with a less potent agent. As to `Clc1ccc(C2CC3CC[C@H]2N3)cn1` (stereo partly drawn) [EPIBATIDINE], the MNTD in the assay with Mus musculus [31] was 0.007 mg/kg. Further, the EC50 was 350 nM in the assay on K177 cell line [32], 34 nM with IMR-32 [33] and 1260 nM in the assay with TE-671 [34]. Also, the Intrinsic activity amounted to 79.5% with TE-671 [35], 145.6% in the assay on IMR-32 [36] and 148.1% in the assay on K177 cell line [37]. In addition, the Efficacy in the assay listed under Mus musculus [12] turned out to be 82%; in the assay listed under Mus musculus [13], 100%. In addition, the MAD in the assay on Mus musculus [38] came to 0.001 mg/kg.

These data come from ChEMBL document CHEMBL1131482 (J Med Chem, 1998).
